The text below walks through data of ChEMBL document CHEMBL5678817, “FTBMT, a Novel and Selective GPR52 Agonist, Demonstrates Antipsychotic-Like and Procognitive Effects in Rodents, Revealing a Potential Therapeutic Agent for Schizophrenia” (J Pharmacol Exp Ther, 2017).

One assay deals with Rattus norvegicus. The assay can be described thus: Effect on prolactin level in Wistar rat at 1 mg/kg, po […] by immunoassay. The assay is classed as functional, organism-based. In outline: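 Male Wistar rats (7 weeks) dosed orally (haloperidol 1 mg/kg among arms) or vehicle. Trunk blood taken into EDTA 1 h later and centrifuged 1600 g, 20 min, 4 °C. Plasma prolactin measured by rat prolactin enzyme immunoassay; n = 4.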

Another assay concerns Mus musculus. The assay can be described thus: Antipsychotic activity in methamphetamine-induced hyperactivity in ICR mouse assessed as minimum effective dose administered orally. The class given is functional. To be noted: route po, read-out: MED.

Active and inactive are the calls of the source. No cut-off for these calls is given here.

Turning to `O=C(CCCN1CCC(O)(c2ccc(Cl)cc2)CC1)c1ccc(F)cc1`, the outcome with Rattus norvegicus was Active.

Take `Cc1cc2c(s1)Nc1ccccc1N=C2N1CCN(C)CC1` [OLANZAPINE]: the minimal effective dose with Mus musculus came out at 1 mg/kg.
